Test [1] concerns the target T1, Glutamate NMDA receptor; Grin1/Grin2b (Rattus norvegicus) (UniProt P35439+Q00960). The test can be described thus: Positive allosteric modulation of recombinant rat GluN1/GluN2B receptor expressed in xenopus laevis oocyte assessed as potentiation of glutamate and glycine-induced current response at 30 uM at holding potential -40mV by two electrode voltage clamp method relative to control. The procedure, abridged:
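Two-electrode voltage clamp at -40 mV, 23°C, pH 7.4 Ba²⁺ recording solution, on Xenopus oocytes expressing rat NMDA receptors. Currents were evoked by 100 µM glutamate plus 30 µM glycine, with compound co-applied (DMSO 0.05–0.5% final). […] Each compound used at least 4 oocytes from at least 2 frogs.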
Background: Two-electrode voltage clamp holds a large cell at a set potential and records current.

For test [2], the target named is Glutamate NMDA receptor; Grin1/Grin2c (Rattus norvegicus, UniProt P35439+Q00961). In words: Positive allosteric modulation of recombinant rat GluN1/GluN2C receptor expressed in xenopus laevis oocyte assessed as potentiation of glutamate and glycine-induced current response at holding potential -40mV by two electrode voltage clamp method. The method, boiled down: (§1)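 Two-electrode voltage clamp at -40 mV, 23°C, pH 7.4 Ba²⁺ recording solution, on Xenopus oocytes expressing rat NMDA receptors. Currents were evoked by 100 µM glutamate plus 30 µM glycine, with compound co-applied (DMSO 0.05–0.5% final). Each compound used at least 4 oocytes from at least 2 frogs.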

Test [3] concerns the target Glutamate NMDA receptor; Grin1/Grin2b (Rattus norvegicus, UniProt P35439+Q00960). The test can be described thus: Positive allosteric modulation of recombinant rat GluN1/GluN2B receptor expressed in xenopus laevis oocyte assessed as potentiation of glutamate and glycine-induced current response at holding potential -40mV by two electrode voltage clamp method. The method, boiled down: as §1

The target in test [4] is Glutamate NMDA receptor; Grin1/Grin2c (Rattus norvegicus) (UniProt P35439+Q00961). In words: Positive allosteric modulation of recombinant rat GluN1/GluN2C receptor expressed in xenopus laevis oocyte assessed as potentiation of glutamate and glycine-induced current response at 30 uM at holding potential -40mV by two electrode voltage clamp method relative to control. The procedure, abridged: as §1

The target of test [5] is Ionotropic glutamate receptor NMDA 1/2D (Rattus norvegicus, UniProt P35439+Q62645). In words: Positive allosteric modulation of recombinant rat GluN1/GluN2D receptor expressed in xenopus laevis oocyte assessed as potentiation of glutamate and glycine-induced current response at holding potential -40mV by two electrode voltage clamp method. The procedure, abridged: as §1

Test [6] deals with T1, Glutamate NMDA receptor; Grin1/Grin2b (Rattus norvegicus). In words: Positive allosteric modulation of recombinant rat GluN1/GluN2B receptor expressed in xenopus laevis oocyte assessed as compound concentration required to show two fold increase in glutamate and glycine-induced current response at holding potential -40mV by two electrode voltage clamp method.
For test [7], the target named is Ionotropic glutamate receptor NMDA 1/2D (Rattus norvegicus) (UniProt P35439+Q62645). In words: Positive allosteric modulation of recombinant rat GluN1/GluN2D receptor expressed in xenopus laevis oocyte assessed as potentiation of glutamate and glycine-induced current response at 30 uM at holding potential -40mV by two electrode voltage clamp method relative to control. The procedure, abridged: as §1

As usually defined, the Emax is the maximal effect, on the per cent scale that the assay sets. What is called EC50 is the concentration that produces a half-maximal response. For the compound `CCOc1ccc(OCC2c3ccc(OC(C)C)cc3CCN2C(=S)c2ccc(F)c(Cl)c2)cc1` (centres undefined), the Emax in test [1] worked out at 222%; in test [4] it was 159%; in test [7] it was 128%. The EC50 in test [2] turned out to be 350 nM; in test [3], 840 nM; in test [5], 440 nM. The CD in test [6] stood at 17 µM.

On to `CCOc1ccc(OCC2c3ccc(OC4CCCC4)cc3CCN2C(=O)c2cccc(F)c2)cc1` (centres undefined), for which the Activity in test [1] is 202%; in test [4] it was 169%; in test [7] it was 161%. The Emax in test [1] stood at 210%; in test [4], 173%; in test [7] it was 163%. Also, the half-maximal effective concentration (EC50) in test [2] was found to be 4500 nM; in test [3] it was 4400 nM; in test [5] it was 4900 nM.

As to `COc1ccc(OCC2c3ccc(OC(C)C)cc3CCN2C(=O)c2cccc(I)c2)cc1` (centres undefined), the Activity is 159% in test [1], 215% in test [4] and 408% in test [7]. The Emax is 172% in test [1], 310% in test [4] and 414% in test [7]. For the same compound, the values for the EC50 in test [2], in test [3] and in test [5] were 690 nM, 1700 nM and 1600 nM, respectively.

`CCOc1ccc(OCC2c3ccc(OC(C)C)cc3CCN2C(=O)c2ccc(F)c(F)c2)cc1` (centres undefined): the Activity is 172% in test [1], 145% in test [4] and 133% in test [7]. Also, the figures for the Emax in test [1], in test [4] and in test [7] were 173%, 150% and 137%, respectively. In addition, the results for the EC50 in test [2], in test [3] and in test [5] were 1800 nM, 3700 nM and 2900 nM, respectively.

With `CC(C)Oc1ccc2c(c1)CCN(C(=O)c1cccc(F)c1)C2COc1ccc(OC(F)(F)F)cc1` (centres undefined), the results for the Activity in test [1], in test [4] and in test [7] were 124%, 154% and 136%, respectively. In addition, the Emax in test [1] was determined as 123%; in test [4] it was 157%; in test [7], 137%. For the same compound, the 50% effective concentration (EC50) in test [2] is 2500 nM; in test [3], 3200 nM; in test [5], 4100 nM.

As to `CCC(CC)Oc1ccc2c(c1)CCN(C(=O)c1cccc(Cl)c1)C2COc1ccc(OC)cc1` (centres undefined), the figures for the Activity in test [1], in test [4] and in test [7] were 331%, 286% and 381%, respectively. The Emax in test [1] stood at 344%; in test [4] it was 294%; in test [7], 390%. Further, the values for the EC50 in test [2], in test [3] and in test [5] were 1600 nM, 1800 nM and 1700 nM, respectively.

As to `COc1ccc(OCC2c3ccc(N4CCCCC4)cc3CCN2C(=O)c2cccc(Cl)c2)cc1` (centres undefined), the Activity in test [1] turned out to be 213%; in test [4] it was 289%; in test [7], 418%. Further, the Emax in test [1] amounted to 221%; in test [4] it was 313%; in test [7] it was 464%. The EC50 is 2300 nM in test [2], 4900 nM in test [3] and 4000 nM in test [5].

`CCOc1ccc(OCC2c3ccc(OCC(C)C)cc3CCN2C(=O)c2cccc(F)c2)cc1` (centres undefined): the Activity in test [1] was found to be 332%; in test [4], 309%; in test [7], 351%. The figures for the Emax in test [1], in test [4] and in test [7] were 342%, 325% and 364%, respectively. For the same compound, the half-maximal effective concentration (EC50) in test [2] turned out to be 3100 nM; in test [3], 2500 nM; in test [5], 3400 nM.

Turning to `CCOc1ccc(OCC2c3ccc(OC(C)C)cc3CCN2C(=S)c2cccc(F)c2)cc1` (centres undefined), the figures for the Emax in test [1], in test [4] and in test [7] were 184%, 170% and 159%, respectively. Also, the EC50 was 1400 nM in test [2], 550 nM in test [3] and 1200 nM in test [5].

For `COc1ccc(OCC2c3ccc(N4CCOCC4)cc3CCN2C(=O)c2cccc(Cl)c2)cc1` (centres undefined), the Activity in test [1] is 146%; in test [4], 273%; in test [7], 231%. In addition, the Emax in test [1] stood at 188%; in test [4], 342%; in test [7] it was 413%. Besides, the figures for the EC50 in test [2], in test [3] and in test [5] were 4700 nM, 9300 nM and 22000 nM, respectively.

For `CCOc1ccc(OCC2c3ccc(OC(C)C)cc3CCN2C(=S)c2cccc(Br)c2)cc1` (centres undefined), the Emax turned out to be 174% in test [1], 166% in test [4] and 135% in test [7]. Further, the EC50 in test [2] was 940 nM; in test [3] it was 340 nM; in test [5], 280 nM.

Take `CCOc1ccc(OCC2c3ccc(OCC(C)C)cc3CCN2C(=O)c2cccc(Cl)c2)cc1` (centres undefined): the Activity in test [1] turned out to be 294%; in test [4], 238%; in test [7] it was 342%. Also, the Emax in test [1] amounted to 293%; in test [4], 242%; in test [7] it was 351%. For the same compound, the EC50 in test [2] came to 1000 nM; in test [3] it was 1000 nM; in test [5], 1500 nM.

As for `COc1ccc(OCC2c3ccc(OC4CCCCC4)cc3CCN2C(=O)c2cccc(Cl)c2)cc1` (centres undefined), the Activity stood at 259% in test [1], 222% in test [4] and 309% in test [7]. For the same compound, the results for the maximal response (Emax) in test [1], in test [4] and in test [7] were 265%, 225% and 317%, respectively. Besides, the EC50 in test [2] is 1200 nM; in test [3], 2700 nM; in test [5], 1900 nM.

For the compound `COc1ccc(OCC2c3ccc(N(C)C(C)C)cc3CCN2C(=O)c2cccc(Cl)c2)cc1` (centres undefined), the Activity in test [1] stood at 228%; in test [4], 404%; in test [7], 500%. Moreover, the Emax in test [1] came to 235%; in test [4], 424%; in test [7], 549%. Besides, the results for the EC50 in test [2], in test [3] and in test [5] were 2000 nM, 5900 nM and 4000 nM, respectively.

In the case of `CCOc1ccc2c(c1)CCN(C(=O)c1cccc(Cl)c1)C2COc1ccc(OC)cc1` (centres undefined), the figures for the Activity in test [1], in test [4] and in test [7] were 158%, 285% and 329%, respectively. Further, the results for the Emax in test [1], in test [4] and in test [7] were 167%, 294% and 344%, respectively. Moreover, the figures for the EC50 in test [2], in test [3] and in test [5] were 2400 nM, 7800 nM and 3000 nM, respectively.

On to `CC(C)Oc1ccc2c(c1)CCN(C(=O)c1cccc(Cl)c1)C2COc1ccc(OC(F)(F)F)cc1` (centres undefined), for which the figures for the Activity in test [1], in test [4] and in test [7] were 130%, 189% and 150%, respectively. Besides, the Emax in test [1] was 130%; in test [4] it was 192%; in test [7] it was 152%. For the same compound, the results for the EC50 in test [2], in test [3] and in test [5] were 1500 nM, 1400 nM and 1700 nM, respectively.

For `COc1ccc(OCC2c3ccc(NC(C)C)cc3CCN2C(=O)c2cccc(Cl)c2)cc1` (centres undefined), the values for the Activity in test [1], in test [4] and in test [7] were 138%, 239% and 333%, respectively. Also, the values for the Emax in test [1], in test [4] and in test [7] were 141%, 261% and 363%, respectively. Further, the figures for the EC50 in test [2], in test [3] and in test [5] were 4700 nM, 9300 nM and 5100 nM, respectively.

`CCOc1ccc(OCC2c3ccc(OC(C)C)cc3CCN2C(=O)c2ccc(F)c(Cl)c2)cc1` (centres undefined): the Activity in test [1] was 169%; in test [4], 159%; in test [7], 133%. For the same compound, the Emax was 170% in test [1], 162% in test [4] and 137% in test [7]. For the same compound, the figures for the EC50 in test [2], in test [3] and in test [5] were 1300 nM, 2200 nM and 2200 nM, respectively.

Regarding `COc1ccc(OCC2c3ccc(OC(C)C)cc3CCN2C(=O)c2ccc(Cl)cc2)cc1` (centres undefined), the Activity stood at 163% in test [1], 251% in test [4] and 244% in test [7]. The Emax in test [1] came out at 182%; in test [4], 290%; in test [7] it was 288%. Further, the EC50 in test [2] is 9500 nM; in test [3], 12000 nM; in test [5], 11000 nM.

Regarding `CC(C)Oc1ccc(OCC2c3ccc(OC(C)C)cc3CCN2C(=S)c2cccc(C(F)(F)F)c2)cc1` (centres undefined), the figures for the Emax in test [1], in test [4] and in test [7] were 191%, 162% and 133%, respectively. The figures for the EC50 in test [2], in test [3] and in test [5] were 340 nM, 270 nM and 330 nM, respectively.
